Experimental data as given in ChEMBL document CHEMBL4033789, “Discovery of a New Four-Leaf Clover-Like Ligand as a Potent c-MYC Transcription Inhibitor Specifically Targeting the Promoter G-Quadruplex” (J Med Chem, 2018).
Activity calls are given as the source filed them. No cut-off for these calls is given here.

Experiments:
[1] = Stabilization of antiparallel HRAS G-quadruplex DNA (unknown origin) assessed as effect on melting temperature at 15 uM by circular dichroism spectroscopic assay; type: ADME
Outline: (§1)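 CD melting of 3 µM annealed G-quadruplex with or without 15 µM ligand in 10 mM Tris-HCl pH 7.2 with 2 mM KCl (50 mM KCl for htg22 and HRAS); read every 5 °C over 25–95 °C, heating 1 °C/min.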

[2] = Stabilization of c-Kit G-quadruplex DNA in human SiHa cells assessed as effect on c-Kit mRNA level at 1.25 to 5 uM fter 6 hrs by RT-PCR method; type: ADME, cell-based
Outline: (§2)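 SiHa cells (2.0×10^5) dosed 6 h; total RNA reverse-transcribed with oligo dT18 primer and M-MLV (42 °C 1 h, 85 °C 5 min); PCR 95 °C 5 min then 30 cycles (95 °C 30 s, 58 °C 30 s, 72 °C 40 s); products checked on agarose gel.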

Mus musculus [3] = assay: Toxicity in nude BALB/c mouse xenografted with human SiHa cells assessed as body weight reduction at 5 to 20 mg/kg, ip administered every other day for 24 days; type: organism-based; settings: in vivo, 576 h
Outline: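 BALB/c nude mice, 5 weeks old, implanted subcutaneously in right flank with 1×10^7 SiHa cells; at ~50 mm3 tumor, 10 per group dosed ip every other day for 24 days, saline control; body weight measured daily, viscera weighed at sacrifice; mean ± SEM, Student's t test versus saline.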

Mus musculus [4] = assay: Toxicity in nude BALB/c mouse xenografted with human SiHa cells assessed as signs of distress at 5 to 20 mg/kg, ip administered every other day for 24 days; type: organism-based; settings: in vivo, 576 h
SiHa [5] = assay: Induction of apoptosis in human SiHa cells assessed as upregulation of cleaved PARP protein levels at 1.25 to 5 uM after 24 hrs by Western blot analysis relative to control; type: functional, cell-based
Outline: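 SiHa cells (2.0×10^5 per well) treated 24 h, lysed at 4 °C for 30 min, supernatant cleared at 15,000 rpm; protein measured by BCA, 30 µg resolved on 10% SDS-PAGE, transferred to nitrocellulose, blocked in 5% milk/TBS-Tween 1 h, primary antibodies overnight at 4 °C, HRP secondaries 2 h at room temperature.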

[6] = Stabilization of wild type c-Myc promoter G-quadruplex DNA (unknown origin) transfected in human SiHa cells co-expressing psiCHECK2 luciferase plasmid assessed as inhibition of gene transcription at 1.25 to 2.5 uM after 48 hrs by dual-luciferase reporter gene assay; type: cell-based
Outline: (§3)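 SiHa cells transfected with psiCHECK2 carrying wild-type or mutant c-MYC promoter driving Renilla luciferase, firefly luciferase on same plasmid; compound added 4 h post-transfection, incubated further at 37 °C; Renilla signal normalized to firefly; three repeats, mean ± SEM.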

Homo sapiens [7] = species: Homo sapiens; assay: Stabilization of c-Myc G-quadruplex DNA in human SiHa cells assessed as decrease in c-Myc protein expression at 1.25 to 5 uM after 24 hrs by Western blot method; type: cell-based
Outline: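 SiHa cells (2.0×10^5) exposed 24 h, lysed at 4 °C; 30 µg protein per lane on 10% SDS-PAGE, transferred to nitrocellulose, milk-blocked, primary antibody overnight at 4 °C, HRP secondary 2 h at room temperature.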

[8] = Binding affinity to VEGF promoter G-quadruplex DNA (unknown origin) after 1 min by fluorescence titration method; type: ADME
Outline: (§4)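 Oligonucleotide stock added stepwise to fixed-concentration compound in 10 mM Tris-HCl pH 7.2, 100 mM KCl; equilibrated ≥1 min after each addition, emission read with excitation at 350 nm. KD from fitting titration data to the Benesi–Hildebrand equation; 1:1 stoichiometry checked by Job plot.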

Homo sapiens [9] = species: Homo sapiens; assay: Stabilization of c-Myc G-quadruplex DNA in human SiHa cells assessed as inhibition of c-Myc mRNA level at 1.25 to 5 uM after 6 hrs by RT-PCR method; type: cell-based; outline: as §2
A-375 = assay: Cytotoxicity against human A375 cells assessed as reduction in cell viability after 24 hrs by MTT assay; type: functional, cell-based; settings: A-375, 24 h
Outline: (§5)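 Cells seeded at 5.0×10^3 per well, exposed to compound for 24 h; MTT (2.5 mg/mL) added for 4 h, formazan dissolved in DMSO, OD read at 570 nm. Triplicate; IC50 from curves of mean OD against concentration.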

Homo sapiens [10] = species: Homo sapiens; assay: Stabilization of c-Myc promoter G-quadruplex DNA in human CA46 cells assessed as effect on exon 2 transcriptional level at 1.25 to 5 uM after 6 hrs by RT-PCR analysis; type: cell-based
Outline: (§6)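 RAJI and CA46 cells treated 6 h over a concentration range; total RNA reverse-transcribed (oligo dT18, M-MLV, 42 °C 1 h then 85 °C 5 min); exon 1 and exon 2 amplified by real-time PCR with exon-specific primers, products run on 1% agarose gel; three repeats.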

[11] = Stabilization of c-Myc promoter pu22 G-quadruplex DNA (unknown origin) assessed as change in melting temperature at 15 uM by circular dichroism spectroscopic assay; outline: as §1
[12] = Stabilization of c-Myc mutant promoter DNA (unknown origin) transfected in human SiHa cells assessed as reduction in gene transcription at 1.25 to 2.5 uM after 24 hrs by dual-luciferase reporter gene assay; type: cell-based; outline: as §3
Homo sapiens [13] = species: Homo sapiens; assay: Stabilization of c-Myc promoter G-quadruplex DNA in human CA46 cells assessed as downregulation of exon 1 transcriptional level at 1.25 to 5 uM after 6 hrs by RT-PCR analysis; type: cell-based; outline: as §6
[14] = Binding affinity to BCL2 promoter G-quadruplex DNA (unknown origin) after 1 min by fluorescence titration method; type: ADME; outline: as §4
SiHa [15] = assay: Antitumor activity against human SiHa cells xenografted in nude BALB/c mouse assessed as tumor growth inhibition at 5 mg,kg, ip administered every other day for 24 days; type: functional
Outline: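 BALB/c nude mice (5 weeks old) given 1×10^7 SiHa cells subcutaneously in right flank; at ~50 mm3 tumor volume, randomized (10 per group) and dosed intraperitoneally every other day for 24 days; controls got equal-volume saline. Caliper volume as 1/2 × length × width2; tumors weighed at end; inhibition rate = (1 − mean treated tumor weight/mean control tumor weight) × 100%.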

SiHa [16] = assay: Cytotoxicity against human SiHa cells assessed as reduction in cell viability after 24 hrs by MTT assay; type: functional, cell-based; outline: as §5
Huh-7 = assay: Cytotoxicity against human Huh7 cells assessed as reduction in cell viability after 24 hrs by MTT assay; type: functional, cell-based; settings: Huh-7, 24 h; outline: as §5

For `CCn1c2ccccc2c2cc(-c3nc(-c4ccc(N5CCN(C)CC5)cc4)c(-c4ccc(N5CCN(C)CC5)cc4)n3-c3ccc(OC)cc3)ccc21`, the Activity [1] was “Not Active”, the Activity [2] was “Not Active” and the Activity (Mus musculus [3]) was “Non-Toxic”. For the same molecule, the Activity (Mus musculus [4]) was “Non-Toxic”, the Activity (SiHa [5]) was “Active” and the inhibition [6] was “Active”. For the same molecule, the Activity (Homo sapiens [7]) was “Active”, the Kd [8] was 0.9 µM and the inhibition (Homo sapiens [9]) was “Active”. For the same molecule, the IC50 (A-375) was 4.2 µM, the Activity (Homo sapiens [10]) was “inactive” and the ΔTm [11] was 20 °C. For the same molecule, the Activity [12] was “inactive”, the Activity (Homo sapiens [13]) was “Active” and the Kd [14] was 0.8 µM. The TGI (SiHa [15]) was 57%, the IC50 (SiHa [16]) was 3.3 µM and the IC50 (Huh-7) was 4.1 µM.
